Active and inactive are the calls of the source. The calls are words filed in the database; no cut-off is given here.
Columns and labels:
CDK9/cyclin T1 [1] = molecular target: T1, CDK9/cyclin T1 (Homo sapiens, UniProt P50750); test: Inhibition of CDK9/CycT1 (unknown origin) using TAMRA-Rbtide and ATP as substrate after 1 hr; type: protein-complex assay
[2] = molecular target: Cyclin-dependent kinase 2/cyclin E1 (Homo sapiens) (UniProt P24864+P24941); test: Inhibition of CDK2/CycE (unknown origin) using FAM labeled peptide as substrate at 1 uM by IMAP FAM FP assay; type: protein-complex assay
Summary of the method: (§1)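 Run by contract partners as an IMAP fluorescence polarization assay. […] Enzyme amount was set to give 50% substrate turnover. Compounds were added in DMSO, IMAP binding solution added after the kinase step, then FP read.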

[3] = molecular target: Cyclin-dependent kinase 4/cyclin D1 (Homo sapiens) (UniProt P11802+P24385); test: Inhibition of CDK4/CycD1 (unknown origin) using FAM labeled peptide as substrate at 1 uM by IMAP FAM FP assay; type: protein-complex assay; summary of the method: as §1
[4] = molecular target: T2, CDK9/cyclin T1 (Homo sapiens) (UniProt O60563+P50750); test: Inhibition of CDK9/CycT1 (unknown origin) using TAMRA-Rbtide and ATP as substrate at 1 uM after 1 hr; type: protein-complex assay
[5] = molecular target: Tyrosine-protein kinase ABL1 (Homo sapiens) (UniProt P00519); test: Inhibition of ABL (unknown origin) at 1 uM
[6] = molecular target: RAC-alpha serine/threonine-protein kinase (Homo sapiens) (UniProt P31749); test: Inhibition of AKT1 (unknown origin) at 1 uM
[7] = molecular target: Tyrosine-protein kinase receptor UFO (Homo sapiens) (UniProt P30530); test: Inhibition of AXL (unknown origin) at 1 uM
[8] = molecular target: Serine/threonine-protein kinase B-raf (Homo sapiens) (UniProt P15056); test: Inhibition of bRAF (unknown origin) at 1 uM
[9] = molecular target: Serine/threonine-protein kinase Chk1 (Homo sapiens) (UniProt O14757); test: Inhibition of CHK1 (unknown origin) at 1 uM
[10] = molecular target: Mast/stem cell growth factor receptor Kit (Homo sapiens) (UniProt P10721); test: Inhibition of cKIT (unknown origin) at 1 uM
[11] = molecular target: Hepatocyte growth factor receptor (Homo sapiens) (UniProt P08581); test: Inhibition of cMET (unknown origin) at 1 uM
Hepatocyte growth factor receptor (Homo sapiens), sequence (P08581 whole entry): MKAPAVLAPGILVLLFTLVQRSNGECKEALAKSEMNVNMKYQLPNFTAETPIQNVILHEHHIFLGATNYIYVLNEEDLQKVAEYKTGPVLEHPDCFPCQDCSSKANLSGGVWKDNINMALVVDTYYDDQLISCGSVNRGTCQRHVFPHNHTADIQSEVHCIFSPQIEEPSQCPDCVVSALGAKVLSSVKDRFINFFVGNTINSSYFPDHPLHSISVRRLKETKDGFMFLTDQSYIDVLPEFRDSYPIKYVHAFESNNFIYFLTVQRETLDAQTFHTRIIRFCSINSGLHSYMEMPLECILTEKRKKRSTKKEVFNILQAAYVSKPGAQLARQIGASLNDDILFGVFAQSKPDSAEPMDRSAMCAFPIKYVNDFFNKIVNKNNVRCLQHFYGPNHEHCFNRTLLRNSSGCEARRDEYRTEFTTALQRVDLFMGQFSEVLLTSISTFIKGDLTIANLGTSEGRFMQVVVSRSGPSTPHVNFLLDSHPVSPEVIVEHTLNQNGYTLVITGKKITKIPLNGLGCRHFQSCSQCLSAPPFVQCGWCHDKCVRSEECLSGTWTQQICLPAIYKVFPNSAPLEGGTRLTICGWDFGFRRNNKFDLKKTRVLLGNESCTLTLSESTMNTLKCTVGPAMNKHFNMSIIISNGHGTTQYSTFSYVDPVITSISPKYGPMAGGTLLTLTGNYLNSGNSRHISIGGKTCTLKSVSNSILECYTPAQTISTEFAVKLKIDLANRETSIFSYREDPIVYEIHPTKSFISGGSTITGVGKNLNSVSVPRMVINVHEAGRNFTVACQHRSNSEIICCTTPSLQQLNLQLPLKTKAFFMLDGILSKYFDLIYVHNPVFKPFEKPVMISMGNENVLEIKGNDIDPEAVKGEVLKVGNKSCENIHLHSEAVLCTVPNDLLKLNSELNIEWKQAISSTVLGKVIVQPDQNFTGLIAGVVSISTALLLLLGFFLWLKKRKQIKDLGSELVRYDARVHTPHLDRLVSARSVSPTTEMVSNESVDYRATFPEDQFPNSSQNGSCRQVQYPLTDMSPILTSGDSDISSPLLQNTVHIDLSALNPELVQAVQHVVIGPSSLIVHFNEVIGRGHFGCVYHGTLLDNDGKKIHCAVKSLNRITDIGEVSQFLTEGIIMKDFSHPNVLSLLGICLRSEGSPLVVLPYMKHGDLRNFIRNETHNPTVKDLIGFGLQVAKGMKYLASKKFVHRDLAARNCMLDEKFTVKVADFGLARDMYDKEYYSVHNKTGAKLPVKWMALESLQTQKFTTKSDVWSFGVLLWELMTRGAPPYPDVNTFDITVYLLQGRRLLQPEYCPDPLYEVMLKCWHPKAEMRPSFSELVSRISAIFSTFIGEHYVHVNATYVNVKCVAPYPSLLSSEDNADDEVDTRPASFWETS

[12] = molecular target: Tyrosine-protein kinase CSK (Homo sapiens) (UniProt P41240); test: Inhibition of CSK (unknown origin) at 1 uM
[13] = molecular target: Epithelial discoidin domain-containing receptor 1 (Homo sapiens) (UniProt Q08345); test: Inhibition of DDR1 (unknown origin) at 1 uM
[14] = molecular target: Receptor tyrosine-protein kinase erbB-2 (Homo sapiens) (UniProt P04626); test: Inhibition of ERBB2 (unknown origin) at 1 uM
[15] = molecular target: Fibroblast growth factor receptor 3 (Homo sapiens) (UniProt P22607); test: Inhibition of FGFR3 (unknown origin) at 1 uM
[16] = molecular target: Receptor-type tyrosine-protein kinase FLT3 (Homo sapiens) (UniProt P36888); test: Inhibition of FLT3 (unknown origin) at 1 uM
[17] = molecular target: Inhibitor of nuclear factor kappa-B kinase subunit beta (Homo sapiens) (UniProt O14920); test: Inhibition of IKKbeta (unknown origin) at 1 uM
[18] = molecular target: Insulin receptor (Homo sapiens) (UniProt P06213); test: Inhibition of INSR (unknown origin) at 1 uM
[19] = molecular target: Interleukin-1 receptor-associated kinase 4 (Homo sapiens) (UniProt Q9NWZ3); test: Inhibition of IRAK4 (unknown origin) at 1 uM
Interleukin-1 receptor-associated kinase 4 (Homo sapiens), sequence (Q9NWZ3 whole entry): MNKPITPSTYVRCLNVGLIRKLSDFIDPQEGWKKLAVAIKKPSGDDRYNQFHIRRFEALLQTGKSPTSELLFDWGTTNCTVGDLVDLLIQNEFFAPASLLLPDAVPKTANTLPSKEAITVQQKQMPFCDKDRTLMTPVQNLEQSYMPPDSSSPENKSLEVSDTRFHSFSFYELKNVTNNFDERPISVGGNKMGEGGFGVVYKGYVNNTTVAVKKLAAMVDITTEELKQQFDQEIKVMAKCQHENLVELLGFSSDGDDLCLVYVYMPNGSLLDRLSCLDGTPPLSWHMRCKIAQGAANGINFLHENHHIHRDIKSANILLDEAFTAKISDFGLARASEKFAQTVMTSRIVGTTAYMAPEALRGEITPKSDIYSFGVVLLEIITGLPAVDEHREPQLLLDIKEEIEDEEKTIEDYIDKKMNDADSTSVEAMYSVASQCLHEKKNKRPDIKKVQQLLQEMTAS

[20] = molecular target: Tyrosine-protein kinase JAK3 (Homo sapiens) (UniProt P52333); test: Inhibition of JAK3 (unknown origin) at 1 uM
[21] = molecular target: Serine/threonine-protein kinase mTOR (Homo sapiens) (UniProt P42345); test: Inhibition of mTOR (unknown origin) at 1 uM
[22] = molecular target: Serine/threonine-protein kinase PAK 1 (Homo sapiens) (UniProt Q13153); test: Inhibition of PAK1 (unknown origin) at 1 uM
[23] = molecular target: Serine/threonine-protein kinase PAK 4 (Homo sapiens) (UniProt O96013); test: Inhibition of PAK4 (unknown origin) at 1 uM
[24] = molecular target: Platelet-derived growth factor receptor beta (Homo sapiens) (UniProt P09619); test: Inhibition of PDGFRb (unknown origin) at 1 uM
[25] = molecular target: Serine/threonine-protein kinase pim-1 (Homo sapiens) (UniProt P11309); test: Inhibition of PIM1 (unknown origin) at 1 uM
[26] = molecular target: Protein kinase C alpha type (Homo sapiens) (UniProt P17252); test: Inhibition of PKCalpha (unknown origin) at 1 uM
[27] = molecular target: Proto-oncogene tyrosine-protein kinase receptor Ret (Homo sapiens) (UniProt P07949); test: Inhibition of RET (unknown origin) at 1 uM
[28] = molecular target: Rho-associated protein kinase 2 (Homo sapiens) (UniProt O75116); test: Inhibition of ROCK2 (unknown origin) at 1 uM
Rho-associated protein kinase 2 (Homo sapiens), sequence (O75116 whole entry, looked up): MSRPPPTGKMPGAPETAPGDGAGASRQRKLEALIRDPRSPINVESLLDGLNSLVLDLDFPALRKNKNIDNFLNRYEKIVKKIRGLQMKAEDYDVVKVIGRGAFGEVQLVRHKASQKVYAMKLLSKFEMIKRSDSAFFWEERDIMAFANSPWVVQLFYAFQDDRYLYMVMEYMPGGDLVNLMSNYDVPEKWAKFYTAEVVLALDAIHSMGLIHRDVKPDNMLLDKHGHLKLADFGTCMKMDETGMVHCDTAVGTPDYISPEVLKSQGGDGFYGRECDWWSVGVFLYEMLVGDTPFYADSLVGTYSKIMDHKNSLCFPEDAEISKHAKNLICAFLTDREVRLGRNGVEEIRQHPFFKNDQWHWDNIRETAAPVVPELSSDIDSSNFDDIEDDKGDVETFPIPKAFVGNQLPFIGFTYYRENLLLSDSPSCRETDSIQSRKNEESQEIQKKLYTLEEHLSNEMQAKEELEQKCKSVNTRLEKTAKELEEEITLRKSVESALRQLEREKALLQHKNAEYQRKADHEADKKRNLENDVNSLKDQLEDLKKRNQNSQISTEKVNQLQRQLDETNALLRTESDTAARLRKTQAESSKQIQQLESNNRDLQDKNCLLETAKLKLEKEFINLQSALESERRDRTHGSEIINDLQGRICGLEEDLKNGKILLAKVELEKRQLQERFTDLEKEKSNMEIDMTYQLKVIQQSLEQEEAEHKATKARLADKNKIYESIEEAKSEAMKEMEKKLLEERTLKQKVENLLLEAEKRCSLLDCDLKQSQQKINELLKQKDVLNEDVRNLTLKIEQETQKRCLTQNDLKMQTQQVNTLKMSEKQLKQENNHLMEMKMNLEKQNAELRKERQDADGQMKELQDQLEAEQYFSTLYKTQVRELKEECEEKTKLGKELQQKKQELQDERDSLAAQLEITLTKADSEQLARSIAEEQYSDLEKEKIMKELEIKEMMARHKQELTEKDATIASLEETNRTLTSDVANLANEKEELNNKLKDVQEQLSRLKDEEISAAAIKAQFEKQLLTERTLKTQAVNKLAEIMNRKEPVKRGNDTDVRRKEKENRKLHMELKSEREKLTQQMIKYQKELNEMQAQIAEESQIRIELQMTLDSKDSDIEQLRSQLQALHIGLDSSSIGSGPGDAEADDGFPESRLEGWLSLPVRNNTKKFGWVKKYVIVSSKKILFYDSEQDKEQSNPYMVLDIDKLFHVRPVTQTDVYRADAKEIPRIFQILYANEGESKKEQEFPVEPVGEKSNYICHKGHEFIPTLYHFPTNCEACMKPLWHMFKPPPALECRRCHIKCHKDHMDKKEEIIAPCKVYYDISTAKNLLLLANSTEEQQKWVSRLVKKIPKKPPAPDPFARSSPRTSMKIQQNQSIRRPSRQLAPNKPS

[29] = molecular target: Proto-oncogene tyrosine-protein kinase Src (Homo sapiens) (UniProt P12931); test: Inhibition of SRC (unknown origin) at 1 uM
[30] = molecular target: Tyrosine-protein kinase SYK (Homo sapiens) (UniProt P43405); test: Inhibition of SYK (unknown origin) at 1 uM
[31] = molecular target: Angiopoietin-1 receptor (Homo sapiens) (UniProt Q02763); test: Inhibition of TIE2 (unknown origin) at 1 uM
[32] = molecular target: High affinity nerve growth factor receptor (Homo sapiens) (UniProt P04629); test: Inhibition of TrkA (unknown origin) at 1 uM
High affinity nerve growth factor receptor (Homo sapiens), sequence (P04629 33-796 limits assumed): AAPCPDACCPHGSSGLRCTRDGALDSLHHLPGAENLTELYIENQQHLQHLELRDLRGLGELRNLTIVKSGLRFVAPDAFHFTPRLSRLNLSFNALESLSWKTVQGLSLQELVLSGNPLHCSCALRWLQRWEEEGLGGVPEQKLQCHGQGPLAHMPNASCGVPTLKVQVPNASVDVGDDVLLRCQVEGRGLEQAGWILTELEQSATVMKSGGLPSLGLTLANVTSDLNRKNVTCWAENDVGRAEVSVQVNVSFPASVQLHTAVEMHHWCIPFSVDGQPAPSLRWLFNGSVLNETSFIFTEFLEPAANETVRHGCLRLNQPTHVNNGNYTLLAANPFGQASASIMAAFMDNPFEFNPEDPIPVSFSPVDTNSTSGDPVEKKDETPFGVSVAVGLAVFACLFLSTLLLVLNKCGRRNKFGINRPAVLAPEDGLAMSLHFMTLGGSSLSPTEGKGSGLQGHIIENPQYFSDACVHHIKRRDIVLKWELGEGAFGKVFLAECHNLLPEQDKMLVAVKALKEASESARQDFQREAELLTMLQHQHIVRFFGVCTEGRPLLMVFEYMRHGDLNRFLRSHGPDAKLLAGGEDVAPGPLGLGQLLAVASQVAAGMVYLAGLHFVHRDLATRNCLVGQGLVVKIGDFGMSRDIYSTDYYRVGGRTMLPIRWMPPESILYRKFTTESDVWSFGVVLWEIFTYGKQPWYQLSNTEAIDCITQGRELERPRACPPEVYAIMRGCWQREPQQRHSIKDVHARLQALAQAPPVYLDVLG

[33] = molecular target: Vascular endothelial growth factor receptor 2 (Homo sapiens) (UniProt P35968); test: Inhibition of VEGFR2 (unknown origin) at 1 uM
[34] = Cytotoxicity against human MT4 cells assessed as cell viability at 2500 nM after 7 days by MTT assay relative to control; type: cell-based; conditions: read-out: Activity
Summary of the method: (§2)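 MT4 cells (2−3 × 10⁴/well) in RPMI1640 with 10% FCS, penicillin and streptomycin, exposed to compound at 2500 or 1250 nM for 7 days at 37 °C, 5% CO2. MTT added for 4 h, supernatant removed, formazan dissolved in DMSO, absorbance read at 540 nm. Viability expressed relative to untreated cells (100%).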

[35] = Cytotoxicity against human MT4 cells assessed as cell viability at 1250 nM after 7 days by MTT assay relative to control; type: cell-based; conditions: read-out: Activity; summary of the method: as §2
[36] = tested on: Human immunodeficiency virus 1; test: Antiviral activity against HIV1 HTLV-3B infected in human MT4 cells assessed as inhibition of virus proliferation by measuring host cell viability at 1250 nM relative to control; type: functional
Summary of the method: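 HIV-1 HTLV-IIIB (3400 TCID50/mL per well; titre set by virus yield assay) infected MT4 cells, 2−3 × 10⁴/well in RPMI1640 with 10% FCS, penicillin and streptomycin, cultured as for the 7-day viability assay (37 °C, 5% CO2). Test compounds were at 1250 nM and AZT control at 25 nM. Read-out was MTT (4 h, DMSO, A540), given relative to infected untreated cells (100%).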

[37] = molecular target: T2, CDK9/cyclin T1 (Homo sapiens); test: Competitive inhibition of CDK9/CycT1 (unknown origin) using ATP as substrate; type: protein-complex assay
Summary of the method: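 Kinase inhibition measured with inhibitor held constant at 260 nM across five ATP concentrations, printed as 1.33, 4, 12 (K_mATP), 36 and 108 […]. Ki taken from measured IC50 via the Cheng−Prusoff equation, with the IC50/Ki ratio compared across ATP levels.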

CDK9/cyclin T1 [38] = molecular target: T1, CDK9/cyclin T1; test: Inhibition of CDK9/CycT1 (unknown origin) expressed in HEK293 cells using GST-CTDII as substrate
CDK9/cyclin T1 [39] = molecular target: T1, CDK9/cyclin T1; test: Inhibition of CDK9/CycT1 (unknown origin); type: protein-complex assay

T1 sequence (O60563 whole entry): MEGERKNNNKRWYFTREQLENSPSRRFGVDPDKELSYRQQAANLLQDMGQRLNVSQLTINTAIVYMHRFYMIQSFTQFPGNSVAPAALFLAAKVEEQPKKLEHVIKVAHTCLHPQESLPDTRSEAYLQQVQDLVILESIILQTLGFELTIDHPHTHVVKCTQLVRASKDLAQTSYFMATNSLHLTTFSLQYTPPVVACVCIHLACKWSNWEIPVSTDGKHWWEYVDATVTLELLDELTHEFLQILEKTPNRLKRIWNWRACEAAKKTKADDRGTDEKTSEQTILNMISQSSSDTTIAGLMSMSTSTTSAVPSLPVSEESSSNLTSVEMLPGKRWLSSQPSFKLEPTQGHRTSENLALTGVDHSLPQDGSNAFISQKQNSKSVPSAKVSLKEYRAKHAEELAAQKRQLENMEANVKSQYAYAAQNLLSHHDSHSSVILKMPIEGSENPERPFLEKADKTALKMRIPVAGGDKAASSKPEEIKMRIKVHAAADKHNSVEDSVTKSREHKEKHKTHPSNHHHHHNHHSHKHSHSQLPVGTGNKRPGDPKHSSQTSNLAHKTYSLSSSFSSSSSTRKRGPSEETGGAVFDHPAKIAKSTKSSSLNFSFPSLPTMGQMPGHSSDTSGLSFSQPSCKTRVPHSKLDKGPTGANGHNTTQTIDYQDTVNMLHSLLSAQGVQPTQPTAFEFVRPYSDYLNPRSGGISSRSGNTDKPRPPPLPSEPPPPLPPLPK
T1 sequence (P50750 whole entry): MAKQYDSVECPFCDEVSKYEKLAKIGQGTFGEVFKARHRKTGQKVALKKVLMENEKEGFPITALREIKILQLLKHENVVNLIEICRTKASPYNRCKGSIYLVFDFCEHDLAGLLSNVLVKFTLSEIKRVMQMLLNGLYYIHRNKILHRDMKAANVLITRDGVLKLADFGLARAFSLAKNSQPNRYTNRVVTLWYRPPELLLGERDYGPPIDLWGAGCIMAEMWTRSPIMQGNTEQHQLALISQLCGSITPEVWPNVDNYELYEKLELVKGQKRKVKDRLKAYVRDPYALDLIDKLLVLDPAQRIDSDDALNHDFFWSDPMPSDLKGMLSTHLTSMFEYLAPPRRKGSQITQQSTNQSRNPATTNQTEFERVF

| SMILES | IC50 (CDK9/cyclin T1 [1]) | inhibition [2] | inhibition [3] | inhibition [4] | inhibition [5] | inhibition [6] | inhibition [7] | inhibition [8] | inhibition [9] | inhibition [10] | inhibition [11] | inhibition [12] | inhibition [13] | inhibition [14] | inhibition [15] | inhibition [16] | inhibition [17] | inhibition [18] | inhibition [19] | inhibition [20] | further results |
| --- | --- | --- | --- | --- | --- | --- | --- | --- | --- | --- | --- | --- | --- | --- | --- | --- | --- | --- | --- | --- | --- |
| CCOP(=O)(CC)Cc1cccc(Nc2cc(-c3ccccc3OC)ncn2)c1 (stereo unspecified) | 197 nM | 36% | 24% | 98% | 20% | 11% | 21% | 0% | 12% | 28% | 22% | 24% | 13% | 11% | 8% | 12% | 15% | 12% | 16% | 9% | inhibition [21]: 3%; inhibition [22]: 20%; inhibition [23]: 25%; inhibition [24]: 18%; inhibition [25]: 8%; inhibition [26]: 8%; inhibition [27]: 34%; inhibition [28]: 14%; inhibition [29]: 18%; inhibition [30]: 8%; inhibition [31]: 10%; inhibition [32]: 8%; inhibition [33]: 11%; viability at 168 h, 2.5 µM [34]: 94%; viability at 168 h, 1.25 µM [35]: 94%; Host cell viability relative to infected untreated cells [36]: 105%; competitive inhibition (qualitative) [37]: Active |
| CCCP(=O)(Cc1cccc(Nc2cc(-c3ccccc3OC)ncn2)c1)OCC (stereo unspecified) | 296 nM | 23% | 14% | 95% | 9% | -1% | 7% | 5% | 14% | 16% | 6% | 14% | 7% | 5% | 1% | 6% | 7% | 2% | 9% | 0% | inhibition [21]: 9%; inhibition [22]: 10%; inhibition [23]: 19%; inhibition [24]: 2%; inhibition [25]: -2%; inhibition [26]: 9%; inhibition [27]: 16%; inhibition [28]: 7%; inhibition [29]: 4%; inhibition [30]: -1%; inhibition [31]: 5%; inhibition [32]: -1%; inhibition [33]: 6%; viability at 168 h, 2.5 µM [34]: 81%; viability at 168 h, 1.25 µM [35]: 66%; Host cell viability relative to infected untreated cells [36]: 131%; competitive inhibition (qualitative) [37]: Active |
| COc1ccccc1-c1cc(Nc2cccc(S(N)(=O)=O)c2)ncn1 |  |  |  |  |  |  |  |  |  |  |  |  |  |  |  |  |  |  |  |  | IC50 (CDK9/cyclin T1 [38]): 52 nM |
| COc1ccccc1-c1cc(Nc2cccc(NS(N)(=O)=O)c2)ncn1 |  |  |  |  |  |  |  |  |  |  |  |  |  |  |  |  |  |  |  |  | IC50 (CDK9/cyclin T1 [39]): 170 nM |
